The source made the active and inactive calls.
Legend:
Mus musculus [1] = species on record: Mus musculus; assay: Anticonvulsant activity by using bicuculline test in mice; Inactive; type: functional, organism-based
Mus musculus [2] = assay: Anticonvulsant activity by using subcutaneous pentylenetetrazole (Metrazol) seizure threshold test in mice; Inactive; type: functional, organism-based
Rattus norvegicus [3] = assay: In vivo formation of alpha-baclofen in 3-6h after administration of 55 mg/kg of compound intraperitoneally into 1r at; type: functional, organism-based; parameters: dose 55 mg/kg
In short: (§1)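 Male Wistar rats housed in metabolism cages were given 55 mg/kg prodrug ip. Urine was collected at 3 and 6 h and assayed by HPLC/EC; cumulative amount is reported per rat. One rat was decapitated at 3 h, and its brain was homogenized in Tris-KCl and assayed by HPLC/EC.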

Rattus norvegicus [4] = assay: In vivo formation of alpha-baclofen in 3-6h after administration of 55 mg/kg of compound intraperitoneally into 2 rats; type: functional, organism-based; parameters: dose 55 mg/kg; in short: as §1
Rattus norvegicus [5] = assay: In vivo formation of baclofen in 0-3 hr after administration of 55 mg/kg of compound intraperitoneally into 2 rats; type: functional, organism-based; parameters: dose 55 mg/kg; in short: as §1
Rattus norvegicus [6] = assay: In vivo formation of baclofen in 3-6h after administration of 55 mg/kg of compound intraperitoneally into 1r at; type: functional, organism-based; parameters: dose 55 mg/kg; in short: as §1
Rattus norvegicus [7] = assay: Number of rats displaying convulsions by pretreatment with 55 mg/kg of compound (ip) in the presence of isoniazid after 63 mins out of 6 rats tested; type: functional
In short: (§2)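 Male Wistar rats were pretreated with test agent at 55 mg/kg ip (200 mg/mL in saline or DMSO), then given isoniazid 425 mg/kg sc (180 mg/mL in saline).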

Rattus norvegicus [8] = species on record: Rattus norvegicus; assay: Amount of metabolite alpha-baclofen produced in liver of rat at a concentration of 700 g of the compound; None detected; type: functional, organism-based
Rattus norvegicus [9] = species on record: Rattus norvegicus; assay: Amount of metabolite alpha-baclofen lactam produced in brain of rat at a concentration of 12000 g of the compound; type: functional
Rattus norvegicus [10] = species on record: Rattus norvegicus; assay: Amount of metabolite alpha-baclofen produced in liver of rat at a concentration of 12000 g of the compound; None detected; type: functional, organism-based
Rattus norvegicus [11] = assay: In vivo formation of baclofen in 3-6h after administration of 55 mg/kg of compound intraperitoneally into 2 rats; type: functional, organism-based; parameters: dose 55 mg/kg; in short: as §1
Rattus norvegicus [12] = assay: In vivo formation of baclofen in 3h after administration of 55 mg/kg of compound intraperitoneally into 3 rats; type: functional, organism-based; parameters: dose 55 mg/kg; in short: as §1
Rattus norvegicus [13] = assay: In vivo formation of alpha-baclofen in 0-3 hr after administration of 55 mg/kg of compound intraperitoneally into 2 rats; type: functional, organism-based; parameters: dose 55 mg/kg; in short: as §1
Rattus norvegicus [14] = species on record: Rattus norvegicus; assay: Amount of metabolite alpha-baclofen lactam produced in liver of rat at a concentration of 700 g of the compound; type: functional
Rattus norvegicus [15] = assay: In vivo formation of alpha-baclofen in 0-3 hr after administration of 55 mg/kg of compound intraperitoneally into 1r at; type: functional, organism-based; parameters: dose 55 mg/kg; in short: as §1
Rattus norvegicus [16] = assay: Number of rats died by pretreatment with 55 mg/kg of compound (ip) in the presence of isoniazid after 63 mins out of 6 rats tested; type: functional; in short: as §2
Rattus norvegicus [17] = species on record: Rattus norvegicus; assay: Amount of metabolite alpha-baclofen lactam produced in liver of rat at a concentration of 12000 g of the compound; type: functional
Rattus norvegicus [18] = assay: In vivo formation of baclofen in 2 hr after administration of 5.5 mg/kg of compound intraperitoneally into 4 rats; type: functional, organism-based; parameters: dose 5.5 mg/kg
Rattus norvegicus [19] = species on record: Rattus norvegicus; assay: Amount of metabolite alpha-baclofen produced in brain of rat at a concentration of 12000 g of the compound; None detected; type: functional, organism-based
Rattus norvegicus [20] = assay: In vivo formation of baclofen in 0-3 hr after administration of 55 mg/kg of compound intraperitoneally into 1r at; type: functional, organism-based; parameters: dose 55 mg/kg; in short: as §1
Rattus norvegicus [21] = species on record: Rattus norvegicus; assay: Amount of metabolite alpha-baclofen lactam produced in brain of rat at a concentration of 700 g of the compound; type: functional
Rattus norvegicus [22] = assay: In vivo formation of baclofen in 4 hr after administration of 5.5 mg/kg of compound intraperitoneally into 4 rats; type: functional, organism-based; parameters: dose 5.5 mg/kg
Rattus norvegicus [23] = species on record: Rattus norvegicus; assay: Amount of metabolite alpha-baclofen produced in brain of rat at a concentration of 700 g of the compound; None detected; type: functional, organism-based
Mus musculus [24] = species on record: Mus musculus; assay: Anticonvulsant activity by using rotarod toxicity test in mice; type: functional
Rattus norvegicus [25] = species on record: Rattus norvegicus; assay: Amount of metabolite produced in liver of rat at a concentration of 12000 g of the compound; type: functional
Rattus norvegicus [26] = assay: Number of rats died by pretreatment with 55 mg/kg of compound (ip) in the presence of isoniazid after 49 mins out of 8 rats tested; type: organism-based; parameters: dose 55 mg/kg; settings: in vivo; in short: as §2
Mus musculus [27] = species on record: Mus musculus; assay: Anticonvulsant activity by using maximal electroshock seizure test in mice; type: functional
Rattus norvegicus [28] = species on record: Rattus norvegicus; assay: Amount of metabolite produced in liver of rat at a concentration of 700 g of the compound; type: functional
Mus musculus [29] = assay: Anticonvulsant activity by using subcutaneous pentylenetetrazole (Metrazol) seizure threshold test in mice; type: functional; settings: for ED50: sc
Rattus norvegicus [30] = species on record: Rattus norvegicus; assay: Amount of metabolite produced in brain of rat at a concentration of 12000 g of the compound; type: functional
Rattus norvegicus [31] = assay: Number of rats displaying convulsions by pretreatment with 55 mg/kg of compound (ip) in the presence of isoniazid after 49 mins out of 8 rats tested; type: functional; in short: as §2
Rattus norvegicus [32] = species on record: Rattus norvegicus; assay: Amount of metabolite produced in brain of rat at a concentration of 700 g of the compound; type: functional
Mus musculus [33] = species on record: Mus musculus; assay: Anticonvulsant activity by using bicuculline test in mice; type: functional

In the case of O=C1NC(=O)C(c2ccccc2)(c2ccccc2)N1, the ED50 (Mus musculus [1]) is reported as “inactive” and the ED50 (Mus musculus [2]) is reported as “inactive”.

Clc1ccc(C2CCNC2)cc1 (centres undefined) showed a Concentration (Rattus norvegicus [3]) of 2.6 µg/mL, a Concentration (Rattus norvegicus [4]) of 2.3 µg/mL and a Concentration (Rattus norvegicus [5]) of 0 µg/mL. The Concentration (Rattus norvegicus [6]) was 16 µg/mL, the Activity (Rattus norvegicus [7]) was 6 and the Activity (Rattus norvegicus [8]) was “Not detected”. The Activity (Rattus norvegicus [9]) was 0.21 µg/mL, the Activity (Rattus norvegicus [10]) was “Not detected” and the Concentration (Rattus norvegicus [11]) was 9.4 µg/mL. It also gave a Concentration (Rattus norvegicus [12]) of 24.3 ng/g, a Concentration (Rattus norvegicus [13]) of 0 µg/mL and an Activity (Rattus norvegicus [14]) of 46.7 µg/mL. For the same compound, the Concentration (Rattus norvegicus [15]) was 0.5 µg/mL, the Activity (Rattus norvegicus [16]) was 0 and the Activity (Rattus norvegicus [17]) was 24.5 µg/mL. For the same compound, the Concentration (Rattus norvegicus [18]) was 0.04 µg/mL, the Activity (Rattus norvegicus [19]) was “Not detected” and the Concentration (Rattus norvegicus [20]) was 2 µg/mL. For the same compound, the Activity (Rattus norvegicus [21]) was 0.5 µg/mL, the Concentration (Rattus norvegicus [22]) was 0.12 µg/mL and the Activity (Rattus norvegicus [23]) was “Not detected”.

In the case of O=C1CC(c2ccc(Cl)cc2)CN1 (centres undefined), the TD50 (Mus musculus [24]) is reported as 117 mg/kg, the Activity (Rattus norvegicus [25]) is reported as 14.6 µg/mL and the “No. of rats died” value (Rattus norvegicus [26]) is reported as 1. It also gave an ED50 (Mus musculus [27]) of 68 mg/kg, an Activity (Rattus norvegicus [28]) of 26.4 µg/mL and an ED50 (Mus musculus [29]) of 41 mg/kg. For the same compound, the Activity (Rattus norvegicus [30]) was 0.28 µg/mL, the Activity (Rattus norvegicus [31]) was 2 and the Activity (Rattus norvegicus [32]) was 2.11 µg/mL. The ED50 (Mus musculus [33]) was 143 mg/kg.

NCC(CC(=O)O)c1ccc(Cl)cc1 (centres undefined) [BACLOFEN] gave a TD50 (Mus musculus [24]) of 47 mg/kg, an Activity (Rattus norvegicus [25]) of 0.13 µg/mL and an ED50 (Mus musculus [27]) of over 600 mg/kg. For the same compound, the Activity (Rattus norvegicus [28]) was 0.197 µg/mL, the Dose (Mus musculus [29]) was 50 mg/kg and the Activity (Rattus norvegicus [30]) was 0.097 µg/mL. The Activity (Rattus norvegicus [32]) was 0.162 µg/mL.

NC(=O)CCC/N=C(\c1ccc(Cl)cc1)c1cc(F)ccc1O [PROGABIDE] gave an ED50 (Mus musculus [27]) of 75 mg/kg, an ED50 (Mus musculus [29]) of 30 mg/kg and an ED50 (Mus musculus [33]) of 20 mg/kg.

CCCC(CCC)C(=O)O [VALPROIC ACID] gave an ED50 (Mus musculus [29]) of 149 mg/kg and an ED50 (Mus musculus [33]) of 360 mg/kg.

CCC1(c2ccccc2)C(=O)NC(=O)NC1=O [PHENOBARBITAL] was tested, and the TD50 (Mus musculus [24]) was 69 mg/kg, the ED50 (Mus musculus [27]) was 22 mg/kg and the ED50 (Mus musculus [29]) was 13 mg/kg. It also gave an ED50 (Mus musculus [33]) of 38 mg/kg.

Reference: ChEMBL document CHEMBL1124499, “Metabolism of 3-(p-chlorophenyl)pyrrolidine. Structural effects in conversion of a prototype gamma-aminobutyric acid prodrug to lactam and gamma-aminobutyric acid type metabolites” (J Med Chem, 1989)
